As usually defined, the pKa is the pH at which an ionisable group is half protonated. Broadly, the ED50 is the dose that gives a 50% effect, or the effect in half of the subjects.

Data set [1] is described as follows: Dissociation constant (pKa). Format: physicochemical.
Data set [2] relates to Canis familiaris. The data set can be described thus: Intravenous effective dose for gastric antisecretory activity against histamine-stimulated gastric acid secretion in adult mongrel dogs; Inactive-less than 20% inhibition at 5 mg/Kg (experimental). Format: functional, organism-based. To be noted: Canis lupus familiaris; Stomach. In outline: (§1)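 Adult mongrel dogs with surgically prepared Heidenhain pouches received histamine to stimulate acid secretion. Compounds were given intravenously at 0.1-5 mg/kg. Reduction in acid output was measured against the non-drug control value in the same animal. ED50 for 50% inhibition was derived by linear regression, with 95% confidence limits.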

The subject of data set [3] is Canis familiaris. The data set can be described thus: Intravenous effective dose for gastric antisecretory activity against histamine-stimulated gastric acid secretion in adult mongrel dogs. Format: functional. The note with it: Canis lupus familiaris, Stomach. In outline:
as §1

The species named for data set [4] is Canis familiaris. As to the kind of experiment: Peroral effective dose for gastric antisecretory activity against histamine-stimulated gastric acid secretion in adult mongrel dogs; Inactive. It is filed as functional, organism-based. The note with it: Canis lupus familiaris; Stomach.
Data set [5] deals with Potassium-transporting ATPase (Sus scrofa, UniProt P19156). The data set can be described thus: (§2) Inhibition of purified H+/K+ ATPase at pH 7.4 as released inorganic phosphate from ATP using hog stomach gastric membrane vesicles. It is filed as tissue-based. In outline:
(§3)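 Gastric membrane vesicles from hog stomach were prepared by differential and zonal density gradient centrifugation. Activity was read as inorganic phosphate released from ATP at pH 7.4. Protein was measured by the Bradford method against a gammaglobulin standard.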

The target of data set [6] is Potassium-transporting ATPase (Oryctolagus cuniculus). As to the kind of experiment: Inhibition of H+/K+ ATPase as reduced acid formation in rabbit gastric glands.
For data set [7], the system named is Canis familiaris. The data set can be described thus: Intravenous effective dose for gastric antisecretory activity against histamine-stimulated gastric acid secretion in adult mongrel dogs; Inactive. Format: functional, organism-based. The note with it: Canis lupus familiaris; Stomach. The essentials: as §1
For data set [8], the system named is Potassium-transporting ATPase (Oryctolagus cuniculus). The data set can be described thus: Inhibition of H+/K+ ATPase was evaluated by its ability to inhibit acid formation in rabbit gastric glands; Inactive.
The target of data set [9] is T1, Potassium-transporting ATPase (Sus scrofa, UniProt P18434+P19156). The data set can be described thus: Ability to inhibit purified H+/K+ ATPase at pH 7.4 measured as release of inorganic phosphate from ATP using gastric membrane vesicles prepared from hog stomach; Inactive. Format: tissue-based. The essentials: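 Gastric membrane vesicles from hog stomach were prepared by differential and zonal density gradient centrifugation. Activity was read as inorganic phosphate released from ATP at pH 7.4. IC50 was taken as the concentration giving 50% inhibition of K+-stimulated activity, calculated by linear regression and reported ± standard error of the mean. Protein was measured by the Bradford method against a gammaglobulin standard.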
T1 sequence (P18434 whole entry): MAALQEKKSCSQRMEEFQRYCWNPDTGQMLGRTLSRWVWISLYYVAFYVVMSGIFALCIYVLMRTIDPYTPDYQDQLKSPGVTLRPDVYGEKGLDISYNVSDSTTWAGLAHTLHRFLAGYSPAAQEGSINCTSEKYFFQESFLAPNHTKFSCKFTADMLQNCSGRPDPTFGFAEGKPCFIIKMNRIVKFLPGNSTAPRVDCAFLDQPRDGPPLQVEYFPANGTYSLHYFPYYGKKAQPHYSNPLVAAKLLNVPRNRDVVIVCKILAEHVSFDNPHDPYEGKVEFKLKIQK
T1 sequence (P19156 whole entry): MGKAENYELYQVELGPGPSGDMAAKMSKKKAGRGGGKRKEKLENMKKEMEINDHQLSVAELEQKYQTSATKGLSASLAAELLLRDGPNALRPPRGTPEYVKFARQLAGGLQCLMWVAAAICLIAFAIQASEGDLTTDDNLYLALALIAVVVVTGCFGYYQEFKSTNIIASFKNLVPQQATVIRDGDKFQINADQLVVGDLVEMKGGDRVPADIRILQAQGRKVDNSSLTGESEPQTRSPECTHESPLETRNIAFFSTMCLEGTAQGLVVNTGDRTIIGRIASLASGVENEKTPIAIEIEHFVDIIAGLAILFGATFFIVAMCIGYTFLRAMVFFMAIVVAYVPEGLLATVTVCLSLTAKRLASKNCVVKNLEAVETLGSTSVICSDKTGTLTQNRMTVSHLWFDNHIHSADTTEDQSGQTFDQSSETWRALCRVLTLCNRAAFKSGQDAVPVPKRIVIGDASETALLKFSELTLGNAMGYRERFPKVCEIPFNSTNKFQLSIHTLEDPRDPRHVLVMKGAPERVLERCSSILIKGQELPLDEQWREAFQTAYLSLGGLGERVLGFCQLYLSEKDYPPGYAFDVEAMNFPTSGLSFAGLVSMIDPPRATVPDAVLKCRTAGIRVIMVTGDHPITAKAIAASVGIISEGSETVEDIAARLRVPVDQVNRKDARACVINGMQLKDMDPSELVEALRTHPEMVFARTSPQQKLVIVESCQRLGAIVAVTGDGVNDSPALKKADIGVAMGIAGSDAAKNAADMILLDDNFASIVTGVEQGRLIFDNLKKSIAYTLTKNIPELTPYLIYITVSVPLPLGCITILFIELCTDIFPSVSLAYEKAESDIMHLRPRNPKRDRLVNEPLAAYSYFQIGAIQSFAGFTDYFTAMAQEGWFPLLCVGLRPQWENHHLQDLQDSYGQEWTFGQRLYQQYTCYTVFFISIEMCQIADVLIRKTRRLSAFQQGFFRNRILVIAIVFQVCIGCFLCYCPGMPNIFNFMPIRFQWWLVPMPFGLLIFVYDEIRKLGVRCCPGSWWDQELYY

For data set [10], the target named is T1, Potassium-transporting ATPase. Described as §2. It is filed as tissue-based. The essentials: as §3

Activity calls are given as the source filed them. The rule behind the calls is not given here.

Chain of Potassium-transporting ATPase (Sus scrofa, UniProt P19156) (P18434 whole entry): as the sequence (P18434 whole entry) above
Chain of Potassium-transporting ATPase (Sus scrofa, UniProt P19156) (P19156 whole entry): as the sequence (P19156 whole entry) above

Take `Cc1nc2c(CCc3ccccc3)nccn2c1N`: in data set [1], the pKa is 5.1. In addition, in the data set on Canis familiaris [2], the ED50 result is “inactive”.
In the data set on Canis familiaris [3], `Cc1nc2c(OCc3ccccc3)nccn2c1C` yielded a 50% effective dose (ED50) of 2 mg/kg. In addition, in [1], the pKa worked out at 4.8.
`Cc1nc2c(/C=C\c3ccccc3)cccn2c1C`: the ED50 entry in the data set filed under Canis familiaris [4] and in the data set with Canis familiaris [7] was “inactive” each time. The figures for the IC50 in [5] and in [6] (read-out: IC50) were 28400 nM and 17500 nM, respectively.
Consider `Cc1nc2c3c(ccn2c1CC#N)CCC(c1ccccc1)O3` (stereo unspecified), for which it took a dose of 0.06 mg/kg to reach the 50% effect level in the data set on Canis familiaris [3] (ED50). For the same compound, the values for the IC50 in data set [5] and in data set [6] (read-out: IC50) were 92 nM and 64 nM, respectively.
Consider `Cc1ccn2c(CC#N)c(C)nc2c1OCc1ccccc1`, for which the results for the IC50 in data set [5] and in [6] (read-out: IC50) were 13700 nM and 400 nM, respectively.
Turning to `Cc1nc2c(/C=C/Cc3ccccc3)cccn2c1N`, the ED50 result in the data set filed under Canis familiaris [4] and with Canis familiaris [7] was “inactive” in each case. The IC50 in data set [5] came to 8600 nM; in data set [6] (read-out: IC50), 14100 nM.
In the case of `OCc1c(C(F)(F)F)nc2c(OCc3ccccc3)cccn12`, the IC50 result in [8] and in data set [9] was “Not Active” in each case. Also, the ED50 entry in the data set filed under Canis familiaris [4] and with Canis familiaris [7] was “inactive” throughout. In data set [1], the pKa is 2.
Regarding `Cc1nc2c(CCc3ccccc3)cccn2c1C`, the ED50 with Canis familiaris [3] came out at 0.2 mg/kg. In data set [1], this compound gave a pKa of 7.5.
Turning to `Cc1nc2c(CCc3ccccc3)cccn2c1CC#N`, the IC50 in data set [5] amounted to 2000 nM; in [6] (read-out: IC50), 130 nM.
As to `Cc1nc2c(OCc3ccccc3)cccn2c1C`, the 50% effective dose (ED50) in the data set with Canis familiaris [3] was determined as 0.1 mg/kg. The pKa in [1] came to 7.
`N#CCc1c(C(F)(F)F)nc2c(OCc3ccccc3)cccn12`: the IC50 result in data set [8] and in [9] was “Not Active” each time. The ED50 result in the data set filed under Canis familiaris [4] and in the data set on Canis familiaris [7] was “inactive” in each case. The pKa in data set [1] amounted to 2.
`Cc1nc2c(CCc3ccccc3)cccn2c1N`: the IC50 in data set [5] came to 2100 nM; in data set [6] (read-out: IC50), 1460 nM.
Take `Cc1nc2c(OCc3ccccc3)nccn2c1N`: the IC50 in [10] came out at 178 uM l-1; in data set [6] (read-out: IC50), 8080 nM.
With `Cc1nc2c(C/C=C/c3ccccc3)cccn2c1CC#N`, the ED50 result in the data set listed under Canis familiaris [4] and with Canis familiaris [7] was “inactive” in each case. Besides, the IC50 in data set [10] was found to be 206 uM l-1; in [6], 442 uM l-1.
Take `Cc1c(CC#N)nc2c(OCc3ccccc3)cccn12`: the 50% effective dose (ED50) in the data set with Canis familiaris [3] is 0.8 mg/kg. The compound further showed a pKa in [1] of 5.5.
`Cc1nc2c(/C=C/Cc3ccccc3)cccn2c1CC#N`: the values for the IC50 in data set [5] and in data set [6] (read-out: IC50) were 14000 nM and 3800 nM, respectively.
For `Cc1nc2c(/C=C/c3ccccc3)cccn2c1C`, in that order: 1680 nM and 990 nM.
For `Cc1nc2c(OCc3ccccc3)cccn2c1N` the same measures were 890 nM and 310 nM.
In the case of `Cc1c(C(F)(F)F)nc2c(OCc3ccccc3)cccn12`, in [1], the pKa worked out at 2. The ED50 entry with Canis familiaris [2] is “inactive”.
In the data set with Canis familiaris [3], `Cc1nc2c(OCc3ccccc3)cccn2c1CO` displayed an ED50 of 0.3 mg/kg. The ED50 entry in the data set filed under Canis familiaris [4] is “inactive”. For the same compound, the figures for the IC50 in [5] and in data set [6] (read-out: IC50) were 2200 nM and 530 nM, respectively. Moreover, in [1], the pKa was determined as 6.1.

For the origin of these results see ChEMBL document CHEMBL1130412, “Antiulcer agents. 6. Analysis of the in vitro biochemical and in vivo gastric antisecretory activity of substituted imidazo[1,2-a]pyridines and related analogues using comparative molecular field analysis and hypothetical active site lattice methodologies” (J Med Chem, 1997).
